Key:
[1] = target: Nitric oxide synthase, inducible (Homo sapiens) (UniProt P35228); experiment: Inhibition of human iNOS expressed in insect Sf9 cells assessed as residual activity at 100 uM by Griess assay relative to control
How it was run: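 Human iNOS made in Sf9 cells, incubated at 37 °C for 20 min in 50 mM triethanolamine pH 7.5 with 1 mM Mg2+, FAD/FMN 5 µM each, 0.5 mM NADPH, 10 µM H4B, CaM and 1 mM L-arginine. Compound 100 µM final. NADPH cleared with lactate dehydrogenase/pyruvate before Griess reaction (543 nm). Residual activity relative to 1% DMSO control; mean of 5 experiments.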

[2] = target: T1, Nitric oxide synthase 3 (Homo sapiens) (UniProt P29474); experiment: Inhibition of human eNOS assessed as residual activity at 100 uM by Griess assay relative to control
T1 sequence (whole entry): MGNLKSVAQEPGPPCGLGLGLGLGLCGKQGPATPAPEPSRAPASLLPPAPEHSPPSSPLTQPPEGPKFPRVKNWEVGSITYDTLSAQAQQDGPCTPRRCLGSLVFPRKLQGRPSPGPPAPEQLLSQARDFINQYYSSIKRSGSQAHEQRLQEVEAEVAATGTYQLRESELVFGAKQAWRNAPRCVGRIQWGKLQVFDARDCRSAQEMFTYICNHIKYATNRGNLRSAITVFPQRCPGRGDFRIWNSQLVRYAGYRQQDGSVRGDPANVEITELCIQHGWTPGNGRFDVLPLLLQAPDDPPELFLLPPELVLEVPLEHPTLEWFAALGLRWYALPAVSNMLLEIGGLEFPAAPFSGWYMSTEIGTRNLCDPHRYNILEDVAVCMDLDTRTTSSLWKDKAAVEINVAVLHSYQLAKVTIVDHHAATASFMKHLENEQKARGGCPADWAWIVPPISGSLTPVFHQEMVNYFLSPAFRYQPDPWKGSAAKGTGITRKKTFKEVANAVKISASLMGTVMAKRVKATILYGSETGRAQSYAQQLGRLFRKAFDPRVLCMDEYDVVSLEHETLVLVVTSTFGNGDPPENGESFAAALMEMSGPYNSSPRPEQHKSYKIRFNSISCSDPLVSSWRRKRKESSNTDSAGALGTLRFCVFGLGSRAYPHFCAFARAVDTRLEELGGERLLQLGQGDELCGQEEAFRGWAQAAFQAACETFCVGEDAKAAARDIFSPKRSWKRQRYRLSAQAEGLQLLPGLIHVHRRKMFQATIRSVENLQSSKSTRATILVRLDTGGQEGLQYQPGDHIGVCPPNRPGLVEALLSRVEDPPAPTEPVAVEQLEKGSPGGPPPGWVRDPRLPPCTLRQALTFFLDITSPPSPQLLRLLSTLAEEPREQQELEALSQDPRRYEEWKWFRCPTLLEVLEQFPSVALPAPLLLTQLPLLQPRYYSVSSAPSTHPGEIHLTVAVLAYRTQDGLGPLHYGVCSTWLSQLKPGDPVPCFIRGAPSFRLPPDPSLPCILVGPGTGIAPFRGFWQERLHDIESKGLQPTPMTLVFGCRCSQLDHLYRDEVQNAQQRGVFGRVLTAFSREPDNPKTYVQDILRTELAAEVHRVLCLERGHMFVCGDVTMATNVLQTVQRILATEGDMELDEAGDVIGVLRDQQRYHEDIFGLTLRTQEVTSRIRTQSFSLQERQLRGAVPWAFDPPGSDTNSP
How it was run: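 Human eNOS expressed in Pichia pastoris. Incubated 20 min at 37 °C in triethanolamine pH 7.5 with 0.5 mM Ca2+, CaM, H4B 10 µM, FAD/FMN 5 µM, NADPH 0.5 mM, L-arginine 1 mM and compound at 100 µM final. Nitrite read by Griess (543 nm) after LDH/pyruvate NADPH removal; % of 1% DMSO control from 5 experiments.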

[3] = target: T2, Nitric oxide synthase 3 (Bos taurus) (UniProt P29473); experiment: Inhibition of bovine recombinant eNOS expressed in Escherichia coli assessed as conversion of [gamma-14C]L-arginine to [14C]L-citrulline at 100 uM by radioactive assay relative to control; set-up: scale not given: the % may be the effect or the level left
T2 sequence (whole entry): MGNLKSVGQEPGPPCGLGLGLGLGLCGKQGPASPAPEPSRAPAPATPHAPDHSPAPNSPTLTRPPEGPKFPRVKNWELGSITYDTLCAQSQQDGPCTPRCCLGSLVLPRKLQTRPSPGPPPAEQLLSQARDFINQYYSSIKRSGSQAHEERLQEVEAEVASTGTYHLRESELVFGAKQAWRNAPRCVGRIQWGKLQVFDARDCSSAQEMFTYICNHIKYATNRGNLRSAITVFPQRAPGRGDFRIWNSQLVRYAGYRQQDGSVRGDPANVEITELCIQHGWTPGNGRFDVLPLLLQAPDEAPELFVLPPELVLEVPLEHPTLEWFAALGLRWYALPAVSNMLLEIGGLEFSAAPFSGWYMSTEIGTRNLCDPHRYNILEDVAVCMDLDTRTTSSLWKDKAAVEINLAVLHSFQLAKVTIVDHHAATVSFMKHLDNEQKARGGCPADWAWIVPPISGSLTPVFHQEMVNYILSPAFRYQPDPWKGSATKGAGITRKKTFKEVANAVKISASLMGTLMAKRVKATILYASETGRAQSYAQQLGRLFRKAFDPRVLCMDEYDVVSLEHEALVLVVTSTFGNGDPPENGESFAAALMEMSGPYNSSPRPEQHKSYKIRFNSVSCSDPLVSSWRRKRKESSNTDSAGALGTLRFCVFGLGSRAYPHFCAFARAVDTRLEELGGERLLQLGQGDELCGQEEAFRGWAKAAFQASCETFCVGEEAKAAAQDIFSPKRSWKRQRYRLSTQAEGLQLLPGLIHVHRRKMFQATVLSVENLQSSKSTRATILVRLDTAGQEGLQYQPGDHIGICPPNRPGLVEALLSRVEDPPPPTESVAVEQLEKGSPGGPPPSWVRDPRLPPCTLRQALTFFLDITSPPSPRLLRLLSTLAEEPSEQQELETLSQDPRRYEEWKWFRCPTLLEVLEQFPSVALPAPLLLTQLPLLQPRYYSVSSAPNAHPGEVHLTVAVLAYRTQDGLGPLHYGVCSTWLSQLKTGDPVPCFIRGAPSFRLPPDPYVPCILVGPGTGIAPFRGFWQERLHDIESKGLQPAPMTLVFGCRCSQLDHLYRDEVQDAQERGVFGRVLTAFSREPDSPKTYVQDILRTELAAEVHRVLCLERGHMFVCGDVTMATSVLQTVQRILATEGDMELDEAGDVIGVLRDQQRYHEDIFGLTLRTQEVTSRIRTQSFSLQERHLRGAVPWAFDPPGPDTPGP
How it was run: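 Purified enzymes: rat nNOS from S. cerevisiae, murine iNOS and bovine eNOS from E. coli. Reaction 5 min at 37 °C in 50 mM Hepes pH 7.4 with DTT, 1 mM NADPH, H4B, FAD, FMN, [14C]L-arginine (2.5 µM L-arginine) and 100 µM compound in 1% DMSO. nNOS/eNOS also got 1 mM CaCl2 and CaM, which iNOS lacked. [14C]citrulline isolated on Dowex and counted by scintillation; % of DMSO control, n=3.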

Chain of Nitric oxide synthase, inducible (Homo sapiens) (P35228 whole entry): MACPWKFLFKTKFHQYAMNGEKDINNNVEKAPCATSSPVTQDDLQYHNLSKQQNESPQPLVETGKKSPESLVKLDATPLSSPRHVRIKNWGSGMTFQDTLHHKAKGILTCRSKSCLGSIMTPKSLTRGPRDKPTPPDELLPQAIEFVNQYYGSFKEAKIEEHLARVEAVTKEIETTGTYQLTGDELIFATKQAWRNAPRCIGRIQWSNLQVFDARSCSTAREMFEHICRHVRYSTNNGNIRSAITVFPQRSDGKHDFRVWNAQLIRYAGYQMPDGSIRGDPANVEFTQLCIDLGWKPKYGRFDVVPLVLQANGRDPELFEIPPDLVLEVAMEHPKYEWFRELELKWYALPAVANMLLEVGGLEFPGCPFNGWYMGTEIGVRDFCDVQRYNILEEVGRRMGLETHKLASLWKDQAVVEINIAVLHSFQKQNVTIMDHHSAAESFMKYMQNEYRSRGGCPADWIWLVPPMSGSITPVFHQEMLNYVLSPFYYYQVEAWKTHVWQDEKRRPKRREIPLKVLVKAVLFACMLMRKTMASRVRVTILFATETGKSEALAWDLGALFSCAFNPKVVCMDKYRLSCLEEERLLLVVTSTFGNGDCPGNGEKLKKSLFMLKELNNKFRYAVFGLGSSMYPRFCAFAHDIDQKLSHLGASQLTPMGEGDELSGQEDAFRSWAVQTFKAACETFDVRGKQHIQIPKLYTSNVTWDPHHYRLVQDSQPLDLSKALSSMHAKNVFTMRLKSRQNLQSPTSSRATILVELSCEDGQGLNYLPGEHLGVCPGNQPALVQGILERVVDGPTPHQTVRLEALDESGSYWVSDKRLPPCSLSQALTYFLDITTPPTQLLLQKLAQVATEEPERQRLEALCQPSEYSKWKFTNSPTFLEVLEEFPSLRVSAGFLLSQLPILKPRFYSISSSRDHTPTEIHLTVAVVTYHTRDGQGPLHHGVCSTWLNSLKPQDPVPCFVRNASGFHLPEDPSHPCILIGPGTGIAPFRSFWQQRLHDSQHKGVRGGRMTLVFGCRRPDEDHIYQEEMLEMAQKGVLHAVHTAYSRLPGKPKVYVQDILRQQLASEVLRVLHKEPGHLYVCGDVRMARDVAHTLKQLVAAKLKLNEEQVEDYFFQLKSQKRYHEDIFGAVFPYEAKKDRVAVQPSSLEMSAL

| Compound | Activity [1] | Activity [2] | Activity [3] |
| --- | --- | --- | --- |
| COc1ccc2cc(C(=O)C3CN=C4C=C(C)C=CN4C3)ccc2c1 (centres undefined) | 88% | 98% |  |
| O=C(c1ccc2ccccc2c1)C1CN=C2C=CC=CN2C1 (centres undefined) | 93% | 60% |  |
| CC(=N)NCc1cccc(CN)c1 | 5% | 105% |  |
| CCSC(=N)N | 6% | 37% |  |
| CC1=CC2=NCC(C(=O)c3ccc(OCc4ccc(C#N)cc4)cc3)CN2C=C1.[O-][Cl+3]([O-])([O-])O (centres undefined) | 105% | 78% | 44% |
| CC1=CC2=NCC(C(=O)c3ccc(-c4ccc(Br)cc4)cc3)CN2C(C)=C1 (centres undefined) | 89% | 15% | 32% |
| CC1=CC2=NCC(C(=O)c3ccc(Cl)cc3)CN2C=C1 (centres undefined) | 50% | 7% |  |
| CC1=CC2=NCC(C(=O)c3ccccc3)CN2C=C1 (centres undefined) | 63% | 72% |  |
| CC1=CC=CC2=NCC(C(=O)c3ccc(Br)cc3)CN12 (centres undefined) | 93% | 86% |  |
| CC1=CC2=NCC(C(=O)c3ccc4cc(C)ccc4c3)CN2C(C)=C1.[O-][Cl+3]([O-])([O-])O (centres undefined) | 83% | 86% | 17% |
| CC1=CC2=NCC(C(=O)c3ccc(OCc4ccc(Cl)cc4)cc3)CN2C=C1.[O-][Cl+3]([O-])([O-])O (centres undefined) | 94% | 8% | 2% |
| CC1=CC2=NCC(C(=O)c3ccc(OCc4ccc(Br)cc4)cc3)CN2C=C1.Cl (centres undefined) | 83% | 16% | 77% |
| O=C(c1ccc(Br)cc1)C1CN=C2C=CC=CN2C1 (centres undefined) | 110% | 85% |  |
| CC1=CC=CC2=NCC(C(=O)c3ccc(C)cc3)CN12.[O-][Cl+3]([O-])([O-])O (centres undefined) |  |  | 84% |
| CC1=CC=CC2=NCC(C(=O)c3ccc4ccccc4c3)CN12 (centres undefined) | 89% | 75% |  |
| N=C(NCCC[C@H](N)C(=O)O)N[N+](=O)[O-] | 48% | 25% | 5% |
| CC1=CC2=NCC(C(=O)c3ccc(-c4ccc(C#N)cc4)cc3)CN2C=C1.Cl (centres undefined) | 55% | 55% | 18% |
| CCCNC(=N)NCCC[C@H](N)C(=O)O | 95% | 96% |  |
| COc1ccc(-c2ccc(C(=O)C3CN=C4C=C(C)C=CN4C3)cc2)cc1.Cl (centres undefined) | 49% | 57% | 15% |
| CC1=CC2=NCC(C(=O)c3ccc(-c4ccc(Br)cc4)cc3)CN2C=C1.[O-][Cl+3]([O-])([O-])O (centres undefined) | 120% | 17% | 65% |
| CC1=CC2=NCC(C(=O)c3ccc(-c4ccccc4)cc3)CN2C=C1 (centres undefined) | 17% | 8% |  |
| CC1=CC2=NCC(C(=O)c3ccc4cc(C)ccc4c3)CN2C=C1.[O-][Cl+3]([O-])([O-])O (centres undefined) | 103% | 11% | 48% |
| CC1=CC2=NCC(C(=O)c3ccc(F)cc3)CN2C=C1 (centres undefined) | 78% | 77% |  |
| CC1=CC=CC2=NCC(C(=O)c3ccc(F)cc3)CN12.[O-][Cl+3]([O-])([O-])O (centres undefined) | 88% | 77% | 71% |
| CC1=CC2=NCC(C(=O)c3ccc4ccccc4c3)CN2C=C1 (centres undefined) | 47% | 60% |  |
| CC1=CC2=NCC(C(=O)c3ccc(Br)cc3)CN2C=C1 (centres undefined) | 69% | 73% |  |
| O=C(c1ccc(Cl)c(Cl)c1)C1CN=C2C=CC=CN2C1.[O-][Cl+3]([O-])([O-])O (centres undefined) | 105% | 89% | 83% |
| COc1ccc(C(=O)C2CN=C3C=C(C)C=CN3C2)cc1F.[O-][Cl+3]([O-])([O-])O (centres undefined) | 102% | 84% | 59% |
| COc1ccc(C(=O)C2CN=C3C=CC=C(C)N3C2)cc1OC.[O-][Cl+3]([O-])([O-])O (centres undefined) |  |  | 81% |
